From PubChem
Yeast tox = Inhibits yeast growth, turbidity readout; actives 0.3% (n = 30,000); AID 685; growth inhibition, % at 25 µM (by protocol); S. cerevisiae wild-type growth, A595 turbidity, 16 h;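 active = mutant and wild-type yeast strains alike exhibit over 30% growth inhibition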;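 also: 0% = untreated cell controls and 100% = YPD media blanks without cells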
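System: S. cerevisiae wild-type or eIF2Bepsilon-R284H mutant strain; times: 16 h growth with compound, 30 °C; signal: absorbance at 595 nm (turbidity); measure: growth inhibition (%) versus cell controls and blanks; compound: 25 µM single dose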
eIF2B yeast act = modulators of yeast eIF2B activity | S. cerevisiae eIF2B-epsilon R284H, GCN4-lacZ luminescence | inhibition, % at 25 µM (by protocol) | actives 0.91% (n = 27,000);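 active = mutant luminescence inhibited past about 50% while wild type luminescence and mutant growth stay under set limits, limit read from the data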
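Material: yeast eIF2B-epsilon R284H mutant carrying GCN4–beta-galactosidase fusion. Medium: YPD yeast growth medium. Incubation: 16 h growth with compound at 30 °C, 90 min Beta-Glo step. Signal: Beta-Glo luminescence plus absorbance at 595 nm. Evaluation: % inhibition of reporter signal and growth versus controls. Doses: 25 µM single dose.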
The depositor's hits bear a star; ? = inconclusive; / = no result given. A selection: hits, their analogues and other compounds. The true share with any hit is near 1.1%.

SMILES	Yeast tox	eIF2B yeast act
CCOC(=O)C1(CC)NC(c2ccco2)C2C(=O)N(C)C(=O)C21 (stereo unspecified)	18	-21
COC(=O)C1=[N+]([O-])OC(C(=O)OC)C1c1c[nH]c2ccccc12 (stereo unspecified)	2	8
COc1ccc(C(=O)Nn2c(C)nnc2-n2nc(C)cc2C)cc1OC	0	56*
N/C(Cc1ccc([N+](=O)[O-])cc1)=N\OC(=O)c1ccc([N+](=O)[O-])cc1	5	16
CCOCC(=O)Nc1ccc(F)c(F)c1	0	12
COc1ccc(S(=O)(=O)CCC(=O)N2CC(=O)N(CCc3ccccc3)C(=O)C2)cc1	4	25
COc1ccc(CC(=O)Nc2ccc(N3CCN(c4ccc(OC)cc4)CC3)c(C#N)c2)cc1	-26	53*
C=CCn1c(CCNC(=O)c2ccccc2F)nnc1SCC(=O)Nc1nc2ccccc2s1	16	/
COc1ccc(C2=CSC3=NCCN23)cc1F	7	65*
Cc1ccc(NC2CC(=O)N(Cc3ccccc3)C2=O)cc1 (stereo unspecified)	28	/
COc1ccc(N2C(=O)C3CCCN3C2=O)cc1 (stereo unspecified)	-6	17
O=C1c2ccccc2S(=O)(=O)N1CC1CC(c2ccccc2)=NO1 (stereo unspecified)	42*	-7
O=C(NC(Cc1ccccc1)C(=O)O)c1ccc(S(=O)(=O)N2CCCCC2)cc1 (stereo unspecified)	1	23
CN(C)C(=O)Cn1nc(-c2ccccc2)c2ccccc2c1=O	/	10
CCOc1ccccc1C(=O)N1CCN=C1SCc1cccnc1	2	8
Cc1ccc(-c2nnn(CCC(=O)Nc3ccc4c(c3)OCO4)n2)cc1	-55	8
CCCc1ccc(Oc2c(-c3ccc(O)c(C)c3O)n[nH]c2C)cc1	81*	-32
Cc1cc(C)c(S(=O)(=O)Nc2ccc[nH]c2=O)c(C)c1	4	5
COc1cc(S(=O)(=O)N2CCN=C2c2ccccc2)ccc1F	?	-20
CN(C)C(=O)NC(O)C(Cl)Cl (stereo unspecified)	8	/
COc1ccc(CCNC(=O)c2ccc(N3CCCC3=O)cc2)cc1OC	-10	56*
O=C(c1cccs1)N1CCC(c2ccccc2)C1 (stereo unspecified)	18	71*
CS(=O)(=O)N(CC(=O)NC1CCCC1)Cc1ccc(Cl)cc1	15	/
Cc1cc(C)c(C(N)=O)c(Nc2cccc3ccccc23)n1	-3	/
CCOC(=O)c1cnc2cc(C)nn2c1-c1ccccc1	-11	15
SMILES	Yeast tox	eIF2B yeast act
Cc1ccc(Cn2ccc(=O)c(OCc3c(Cl)cccc3Cl)c2C)cc1	4	21
COC(=O)c1cc(Br)c(=O)n(Cc2ccc(OC)c(OC)c2)c1	2	17
CC1Cc2ccccc2N1C(=O)CSc1nnc2c(n1)[nH]c1ccc(F)cc12 (stereo unspecified)	5	2
CCOC(=O)/C(=N\Nc1ccc(OC)cc1)c1csc(Nc2ccccc2)n1	7	18
O=C(Nc1ccc2c(c1)CCC2)C1CCCO1 (stereo unspecified)	5	21
CCCC(CCC(=O)NC1CCCCC1)C(=O)O (stereo unspecified)	-6	91*
CC(Oc1ccc(C(=O)NC2CCCCC2)cc1)C(=O)O (stereo unspecified)	1	/
CCCOc1ccc(N2C(=O)CC(NCc3ccncc3)C2=O)cc1 (stereo unspecified)	-3	0
CC(C)C(=O)N1CCN(C2=NS(=O)(=O)c3ccccc32)CC1	-9	53*
N#C/C(=C/c1ccc(N2CCCCC2)o1)c1cccc(F)c1	13	/
Cc1ccc2nc(-c3cccnc3)oc2c1	-4	53*
CS(=O)(=O)N(Cc1ccccc1)c1ccccc1C(=O)N1CCN(c2ccccc2)CC1	2	/
O=C(CNC1CCCCC1)N1CCc2ccccc2C1	3	/
COc1cc(S(=O)(=O)N(Cc2ccc(C)cc2)Cc2ccco2)ccc1-n1cnnn1	-13	13
Cc1ccc(C)c(N2CCN(S(=O)(=O)c3ccc4c(c3)CCC(=O)N4)CC2)c1	8	23
O=C1C=C(NCc2ccc(Cl)c(Cl)c2)C2(CCCCC2)O1	5	26
CN(Cc1c(F)cccc1Cl)c1ccc(S(=O)(=O)N2CCOCC2)cn1	-5	57*
Cc1noc(C)c1C(=O)Nc1ccc2c(c1)CCC2	/	65*
CCOC(=O)COc1ccc(S(=O)(=O)NCc2ccncc2)cc1	-11	-1
CCOC(=O)N1CCN(C(=O)c2nn(-c3cc(OC)cc(OC)c3)c(=O)c3ccccc23)CC1	-26	57*
CC(C)OC(=O)CSc1nc2ccccc2s1	-12	/
CCOc1ccc(-c2c[n+](=O)c3c(n2[O-])CCCC3)c(OCC)c1	0	-8
Fc1ccc(-c2cc3nc(-c4ccccc4)cc(N4CCN(CCN5CCOCC5)CC4)n3n2)cc1	31*	-9
COc1ccccc1NC(=O)c1ccccc1SC	5	14
CCCCCOC(=O)Nc1nnc(CCC)s1	1	51*
SMILES	Yeast tox	eIF2B yeast act
COc1ccc2sc(N3C(=O)C4CC=C(C)CC4C3=O)nc2c1 (stereo unspecified)	/	6
COc1ccc(C2C=C(c3ccc(Cl)cc3)Nc3nc(NC(C)=O)nn32)cc1 (stereo unspecified)	19	1
O=C(/C=C/c1ccccc1Cl)c1cccnc1	48*	/
COc1cccc(NC(=O)CN(c2ccc(C)cc2)S(=O)(=O)c2c(C)nn(C)c2C)c1	1	53*
COc1ccccc1CC(=O)N1CCN(c2cccc(C(F)(F)F)c2)CC1	-14	50*
CCOC(=O)C1=C(C)NC(C)=C(C(=O)OCC)C1C(=O)OCC(=O)N1CCc2ccccc2C1	0	59*
Cc1nn(C(C)c2n[nH]c(=S)n2-c2cccc(Cl)c2)c(C)c1[N+](=O)[O-] (stereo unspecified)	16	-12
COC(=O)C(CC(=O)c1ccc(Br)cc1)n1ccnc1 (stereo unspecified)	33*	-10
CC(C)(C)S(=O)c1cccs1 (stereo unspecified)	34	/
O=C1CC(N2CCN(c3ccc(F)cc3)CC2)C(=O)N1Cc1cccs1 (stereo unspecified)	2	5
CC(=O)Nc1sc(NC(=O)c2ccc(C)cc2)nc1-c1cccs1	-36	29
COc1ccc(O)c(-c2cc(-c3cccs3)[nH]n2)c1	24	18
COC(=O)c1cccc(NC(=O)c2ccc(S(=O)(=O)N3CCN(C)CC3)cc2)c1	1	59*
O=C(CSc1nnc(CNc2ccc(F)cc2)n1Cc1ccccc1)N1CCOCC1	-18	54
CCCCC1CCC(C(=O)NC2CCS(=O)(=O)C2)CC1 (stereo unspecified)	2	32
Nc1c(S(=O)(=O)c2cccc(Cl)c2)c2nc3ccccc3nc2n1/N=C/c1ccc(O)c(O)c1	/	38
O=c1/c(=C/c2ccc(O)cc2)sc2n1CCCN=2	16	79*
CCCOc1ccc(N2C(=O)CC(SC(=NC)Nc3ccc(F)cc3)C2=O)cc1 (stereo unspecified)	-16	10
CCC(CCC(=O)Nc1ccc(S(N)(=O)=O)cc1)C(=O)O (stereo unspecified)	4	4
CCC(=O)OC1=C2C(=Nc3c(c(=O)n(C)c(=O)n3C)C2c2ccccc2)c2ccccc21 (stereo unspecified)	-36	24
CN1CCN(S(=O)(=O)c2ccc(NC(=O)Nc3cccc(Cl)c3)cc2)CC1	-8	/
Cc1cc(-c2nc3ccccc3o2)c2ccccc2n1	-6	5
